Test results as given in PMC9826503 (Chemmedchem, 2022).
Read-outs that look alike come from different tables or passages of the source.

Tests used:
human genomic DNA (gDNA) = test: Agarose gel electrophoresis, ethidium bromide displacement from gDNA; format: binding
Outline: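 Human genomic DNA (100 ng) was incubated with test compound at 50 or 200 μM for 4 hours at 37 °C, alongside a 2 % (v/v) DMSO control and a cisplatin (200 μM) control. Mixtures with loading dye were run on a 0.8 % (w/v) agarose gel containing ethidium bromide, 45 min at 90 V in 1× TAE (40 mM Tris-acetate, 1 mM EDTA). Bands were imaged, and EtBr staining intensity was compared across lanes.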

calf thymus DNA = test: Methylene blue DNA competition assay; format: binding; details: 50 and 200 μM, 100 ng calf thymus DNA, 15 μg/mL methylene blue
Outline: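 Each 100 μL reaction held methylene blue (15 μg/mL), calf thymus DNA (100 ng) and test compound (50 or 200 μM) in MilliQ water, with a 0.05 % (v/v) DMSO vehicle control. Mixtures were incubated 10 minutes at room temperature in the dark. An emission scan was then recorded under fixed excitation. Runs were done in triplicate.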

[1] = biological target: T1, recombinant human topoisomerase I (Homo sapiens, UniProt P11387); test: Topoisomerase I inhibition; format: biochemical
T1 sequence (P11387 1-765): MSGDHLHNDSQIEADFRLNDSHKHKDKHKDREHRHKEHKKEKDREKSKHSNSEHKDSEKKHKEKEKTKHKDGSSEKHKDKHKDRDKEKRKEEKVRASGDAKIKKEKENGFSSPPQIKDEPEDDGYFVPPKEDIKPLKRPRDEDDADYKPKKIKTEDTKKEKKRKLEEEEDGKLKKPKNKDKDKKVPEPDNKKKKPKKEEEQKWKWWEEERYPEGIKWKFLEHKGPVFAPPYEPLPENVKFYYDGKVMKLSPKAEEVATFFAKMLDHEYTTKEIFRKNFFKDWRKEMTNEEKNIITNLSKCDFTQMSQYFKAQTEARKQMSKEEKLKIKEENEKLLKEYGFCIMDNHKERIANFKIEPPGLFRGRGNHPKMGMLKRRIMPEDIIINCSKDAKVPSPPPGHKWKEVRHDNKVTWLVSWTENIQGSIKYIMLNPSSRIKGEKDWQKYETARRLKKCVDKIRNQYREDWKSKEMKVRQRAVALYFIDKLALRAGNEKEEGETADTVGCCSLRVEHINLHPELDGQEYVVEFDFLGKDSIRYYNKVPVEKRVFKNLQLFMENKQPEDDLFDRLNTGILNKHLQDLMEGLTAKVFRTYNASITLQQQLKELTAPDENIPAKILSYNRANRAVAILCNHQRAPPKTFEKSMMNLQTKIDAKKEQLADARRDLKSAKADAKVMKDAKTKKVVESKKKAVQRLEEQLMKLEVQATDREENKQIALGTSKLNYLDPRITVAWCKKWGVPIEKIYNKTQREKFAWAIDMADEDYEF

[2] = biological target: T2, bovine serum albumin (BSA) (Bos taurus, UniProt P02769); test: BSA UV-Vis absorption titration; format: binding; details: 280 nm
Outline: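 BSA (~20 μM, PBS pH 7.2; concentration set from ε280 = 43824 M−1 cm−1) titrated with test compound (0–~380 μM; stocks in MeOH). Equal compound volumes added to the sample and reference cells; each mixture incubated 2 min. BSA absorbance at 280 nm fitted to a double-reciprocal plot of 1/(A0−A) vs 1/[compound]. kapp taken as the intercept/slope ratio.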

[3] = biological target: T2, bovine serum albumin (BSA); test: BSA fluorescence quenching titration, with and without site markers; format: binding
Outline: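 Emission spectra of BSA recorded at 293 K during titration with increasing test compound. Excitation 280 nm, emission 300–500 nm, slits 5 nm. Intensities corrected for inner filter effect using absorbances at the excitation and emission maxima. KSV from Stern-Volmer fit; kq = KSV/τ0, τ0 10−8 s. Site-marker runs: warfarin (site I) or ibuprofen (site II) added equimolar to BSA (each 5 μM) before titration.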

[4] = system: HCC70 triple negative breast cancer cell line; test: Resazurin cytotoxicity assay, HCC70; format: cell-based; details: for IC50: read-out: HCC70 IC50 and SD
[5] = system: MCF-7 hormone responsive breast cancer cell line; test: Resazurin cytotoxicity assay, MCF-7; format: cell-based; details: for IC50: read-out: MCF-7 IC50 and SD
[6] = system: non-tumorigenic breast epithelial cell line MCF12A; test: Resazurin cytotoxicity assay, MCF-12A; format: cell-based; details: read-out: MCF-12A IC50 and SD
[7] = Time-dependent stability studies by UV-Vis spectrophotometry; format: physicochemical; details: 10^−5 M, 1 hour intervals for 24 hours
Outline: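 Test compound was dissolved at 10−5 M in anhydrous DMSO at room temperature and filtered. UV-Vis spectra were then recorded hourly over 24 hours.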

[8] = system: HeLa cervical cancer cell line; test: Resazurin cytotoxicity assay, HeLa; format: cell-based
[9] = system: cancer cell lines (HeLa, HCC70, MCF-7); test: Resazurin cytotoxicity assay, cancer cell lines as a group; format: cell-based; details: read-out: IC50 values against the cancer cells
Outline: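 HeLa, HCC70 and MCF-7 cells seeded at 5000 cells/well and left to attach overnight (37 °C, 9 % CO2). Treated 96 h with test compound (15.63–500.00 μM), 2 % (v/v) DMSO vehicle, or paclitaxel control (0.16–500 nM). Resazurin then added for 2–4 h; fluorescence read at ex 560/em 590 nm. Done in triplicate; IC50 by non-linear regression.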

[10] = Ibuprofen site marker (site II)
[11] = No Site marker, KSV=kq τ0, τ0 10^−8 s
[12] = 96 hours, non-cancerous control
[13] = (IC50 value in MCF12-A)/(IC50 value in cancer cell line)

T2 sequence (P02769 25-607): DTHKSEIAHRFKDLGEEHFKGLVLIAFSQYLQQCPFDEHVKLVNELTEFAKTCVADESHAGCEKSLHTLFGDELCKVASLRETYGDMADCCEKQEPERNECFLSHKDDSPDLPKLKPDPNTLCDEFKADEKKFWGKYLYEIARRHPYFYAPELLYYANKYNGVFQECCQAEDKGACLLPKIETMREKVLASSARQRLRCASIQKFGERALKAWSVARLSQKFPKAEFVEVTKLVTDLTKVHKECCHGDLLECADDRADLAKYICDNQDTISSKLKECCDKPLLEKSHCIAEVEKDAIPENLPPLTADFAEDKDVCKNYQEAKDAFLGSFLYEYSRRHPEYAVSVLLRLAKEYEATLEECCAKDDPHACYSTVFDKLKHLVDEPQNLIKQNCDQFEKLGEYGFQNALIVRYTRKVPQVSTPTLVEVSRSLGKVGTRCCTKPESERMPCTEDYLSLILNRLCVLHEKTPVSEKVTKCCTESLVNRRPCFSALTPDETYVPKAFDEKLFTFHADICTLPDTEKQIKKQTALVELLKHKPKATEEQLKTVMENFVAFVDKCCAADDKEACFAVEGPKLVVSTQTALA

Row | Molecule | Intensity of EtBr stained gDNA band (human genomic DNA (gDNA); higher concentration (200 μM)) | Competition with methylene blue for DNA binding (intercalation) (calf thymus DNA) | apparent association constant (kapp) [2] | K SV [3, 10] | k q [3, 10] | K SV ([3]; No Site marker) | k q [3, 11] | K SV ([3]; Warfarin site marker (site I)) | k q ([3]; Warfarin site marker (site I)) | IC50 ([5]; 96 hours) | IC50 [6, 12] | Stability in anhydrous DMSO (UV-Vis spectral changes) [7] | also measured
1 | trans‐P‐[RuCl(PPh3)2(pmt)]Cl [Compound 1] | considerable dose‐dependent reduction in intensity | competitively bind to the calf thymus DNA in a concentration‐dependent manner | 90200 M⁻¹ | 1360 M⁻¹ | 1.36e+11 M⁻¹ s⁻¹ | 88400 M⁻¹ | 8.84e+12 M⁻¹ s⁻¹ | 2090 M⁻¹ | 2.09e+11 M⁻¹ s⁻¹ | 5.2 µM | 60.1 µM | noticeable alterations in the electronic spectrum | Intensity of EtBr stained gDNA band (human genomic DNA (gDNA); lower concentration (50 μM), relative to DMSO control): decreases in the intensity of the EtBr stained gDNA; Inhibition of Topo I activity ([1]; 50 and 200 μM): inhibited Topo I activity; fold less cytotoxic towards HCC70 compared to MCF-7 ([4]; HCC70 versus MCF-7): more than 10 fold; IC50 ([4]; 96 hours): 75.5 µM
2 | CC[C@@]1(O)C(=O)OCc2c1cc1n(c2=O)Cc2cc3ccccc3nc2-1 [camptothecin, reference compound] |  |  |  |  |  |  |  |  |  |  |  |  | Inhibition of Topo I activity ([1]; 200 μM): failed to inhibit the enzyme
3 | CC(=O)O[C@H]1C(=O)[C@@]2(C)[C@H]([C@H](OC(=O)c3ccccc3)[C@]3(O)C[C@H](OC(=O)[C@H](O)[C@@H](NC(=O)c4ccccc4)c4ccccc4)C(C)=C1C3(C)C)[C@]1(OC(C)=O)CO[C@@H]1C[C@@H]2O [Paclitaxel, paclitaxel, reference compound] |  |  |  |  |  |  |  |  |  |  |  |  | SI (selectivity index), HeLa [8, 13]: 5.96; SI (selectivity index), HCC70 [4, 13]: 4.12; IC50 ([4]; Homo sapiens, HCC70, 96 h): 0.00392 ± 0.00103 µM; SI (selectivity index), MCF-7 [5, 13]: 6.73; IC50 ([5]; Homo sapiens, MCF7, 96 h): 0.0024 ± 0.00111 µM; IC50 ([6]; Homo sapiens, MCF-12A, 96 h): 0.0162 ± 0.00108 µM; IC50 [9]: 2.4 to 3.92 nM
4 | cis‐Cl, trans‐P‐[RuCl2(PPh3)2(btm)] [Compound 3] | considerable dose‐dependent reduction in intensity | no effect on the ability of methylene blue to bind to the DNA | 18900 M⁻¹ | 9130 M⁻¹ | 9.13e+11 M⁻¹ s⁻¹ | 69500 M⁻¹ | 6.95e+12 M⁻¹ s⁻¹ | 1290 M⁻¹ | 1.29e+11 M⁻¹ s⁻¹ | 8.87 ± 1.12 µM | 36.5 ± 1.08 µM | blue‐shifted and decreasing MLCT band at 525 nm and an emerging MLCT band at 437 nm | Inhibition of Topo I activity ([1]; 50 μM): complete inhibition of Topo I; IC50 ([8]; read-out: HeLa IC50 and SD, 96 hours): 6.29 ± 1.1 µM
